Reference: the RNAGym collection of RNA variant scans (doi:10.1002/anie.201605470)

B1: Osa-1-4 twister ribozyme (parent)
chain: CCGCCUAACACUGCCAAUGCCGGUCCCAAGCCCGGAUAAAAGUGGAGGGGGCGG

Variants of: B1
Assay: self-cleavage, relative activity (ratio to wild type); higher = more cleavage; co-transcriptional
Outline: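 Relative activity is the fraction cleaved divided by that of the wild-type ribozyme. The library came from a DNA template for a 54-nucleotide Oryza sativa twister ribozyme, doped at the 48 positions downstream of the cleavage site with 97 % wild-type base and 1 % of each other base. After 2 h of in vitro transcription at 37 °C with co-transcriptional self-cleavage, the RNA was reverse-transcribed with a template-switching oligonucleotide, amplified by PCR and deep-sequenced, and reads with or without upstream sequence gave the cleavage status.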
With CCGCCUAACACUGCCAAUGCCAGUCCCCAGCCCGGAUAAAAGUGGAGGGGGCGG [A28C G22A] the self-cleavage was 0.68. Work on CCGCCUAACACUGCCAAUGCCCGUCCCCAGCCCGGAUAAAAGUGGAGGGGGCGG [A28C G22C] yielded a self-cleavage of 0.08. In the case of CCGCCUAACACUGCCAAUGCCUGUCCCCAGCCCGGAUAAAAGUGGAGGGGGCGG [A28C G22U], the self-cleavage is reported as 0.4. With CCGCCUAACACUGCCAAUGCCGGUCCCCAGCCCGGAUAAAAGUGGAGGGGGCGA [A28C G54A] the self-cleavage was 0.91. CCGCCUAACACUGCCAAUGCCGGUCCCCAGCCCGGAUAAAAGUGGAGGGGGCGC [A28C G54C] gave a self-cleavage of 0.86. CCGCCUAACACUGCCAAUGCCGGUCCCCAGCCCGGAUAAAAGUGGAGGGGGCGU [A28C G54U] gave a self-cleavage of 0.95. Work on CCGCCUAACACUGCCAAUGCCGGUCCCGAGCCCGGAUAACAGUGGAGGGGGCGG [A28G A40C] yielded a self-cleavage of 0.05. Variant CCGCCUAACACUGCCAAUGCCGGUCCCGAGCCCGGAUAAGAGUGGAGGGGGCGG [A28G A40G] has a self-cleavage of 0.14. Variant CCGCCUAACACUGCCAAUGCCGGUCCCGAGCCCGGAUAAUAGUGGAGGGGGCGG [A28G A40U] has a self-cleavage of 0.09. CCGCCUAACACUGCCAAUGCCGGUCCCGAGCCCGGAUAGAAGUGGAGGGGGCGG [A28G A39G] gave a self-cleavage of 0.17. For CCGCCUAACACUGCCAAUGCCGGUCCCGAGCCCGGAUAUAAGUGGAGGGGGCGG [A28G A39U], the self-cleavage was 0.16. In the case of CCGCCUAACACUGCCAAUGCCGGUCCCGAGCCCGGAUACAAGUGGAGGGGGCGG [A28G A39C], the self-cleavage is reported as 0.11. CCGCCUAACACUGCCAAUGCCGGUCCCCAGCCCGGAUAAAAGUGGAGUGGGCGG [A28C G48U] showed a self-cleavage of 0.07. CCGCCUAACACUGCCAAUGCCGGUCCCCAGCCCGGAUAAAAGUGGAGAGGGCGG [A28C G48A] gave a self-cleavage of 0.09. In the case of CCGCCUAACACUGCCAAUGCCGGUCCCCAGCCCGGAUAAAAGUGGAGCGGGCGG [A28C G48C], the self-cleavage is reported as 0.08. Variant CCGCCUAACACUGCCAAUACCGGUCCCCAGCCCGGAUAAAAGUGGAGGGGGCGG [A28C G19A] has a self-cleavage of 0.79. For CCGCCUAACACUGCCAAUCCCGGUCCCCAGCCCGGAUAAAAGUGGAGGGGGCGG [A28C G19C], the self-cleavage was 0.23. Work on CCGCCUAACACUGCCAAUUCCGGUCCCCAGCCCGGAUAAAAGUGGAGGGGGCGG [A28C G19U] yielded a self-cleavage of 0.35. Work on CCGCCUAACACUGCCAAUGCCGGUCCCCAGCCCGGAUAAAAGUGGAGGGGGGGG [A28C C52G] yielded a self-cleavage of 0.93. CCGCCUAACACUGCCAAUGCCGGUCCCCAGCCCGGAUAAAAGUGGAGGGGGUGG [A28C C52U] gave a self-cleavage of 1.01. With CCGCCUAACACUGCCAAUGCCGGUCCCCAGCCCGGAUAAAAGUGGAGGGGGAGG [A28C C52A] the self-cleavage was 0.68. Variant CCGCCUAACACUGCCAAUGCCGAUCCCCAGCCCGGAUAAAAGUGGAGGGGGCGG [A28C G23A] has a self-cleavage of 0.2. Work on CCGCCUAACACUGCCAAUGCCGUUCCCCAGCCCGGAUAAAAGUGGAGGGGGCGG [A28C G23U] yielded a self-cleavage of 0.07. In the case of CCGCCUAACACUGCCAAUGCCGCUCCCCAGCCCGGAUAAAAGUGGAGGGGGCGG [A28C G23C], the self-cleavage is reported as 0.05. With CCGCCUAACACCGCCAAUGCCGGUCCCCAGCCCGGAUAAAAGUGGAGGGGGCGG [A28C U12C] the self-cleavage was 0.34. CCGCCUAACACAGCCAAUGCCGGUCCCCAGCCCGGAUAAAAGUGGAGGGGGCGG [A28C U12A] gave a self-cleavage of 0.89. Work on CCGCCUAACACGGCCAAUGCCGGUCCCCAGCCCGGAUAAAAGUGGAGGGGGCGG [A28C U12G] yielded a self-cleavage of 0.15. For CCGCCUAACACUGCCAAUGCCGGUCCCGAGCCCGGAUAAACGUGGAGGGGGCGG [A28G A41C], the self-cleavage was 0.13. CCGCCUAACACUGCCAAUGCCGGUCCCCAGCCCGGAUAAAAGUGGAGGGGACGG [A28C G51A] showed a self-cleavage of 0.24. For CCGCCUAACACUGCCAAUGCCGGUCCCCAGCCCGGAUAAAAGUGGAGGGGUCGG [A28C G51U], the self-cleavage was 0.28. For CCGCCUAACACUGCCAAUGCCGGUCCCCAGCCCGGAUAAAAGUGGAGGGGCCGG [A28C G51C], the self-cleavage was 0.12. With CCGCCUAACACUCCCAAUGCCGGUCCCCAGCCCGGAUAAAAGUGGAGGGGGCGG [A28C G13C] the self-cleavage was 0.02. CCGCCUAACACUUCCAAUGCCGGUCCCCAGCCCGGAUAAAAGUGGAGGGGGCGG [A28C G13U] showed a self-cleavage of 0.03. Work on CCGCCUAACACUACCAAUGCCGGUCCCCAGCCCGGAUAAAAGUGGAGGGGGCGG [A28C G13A] yielded a self-cleavage of 0.11. Work on CCGCCUAACACUGCCAAUGCCGGUCCCCAGCCCGGAUAAAAGUGGAGGGGGCUG [A28C G53U] yielded a self-cleavage of 0.23. CCGCCUAACACUGCCAAUGCCGGUCCCCAGCCCGGAUAAAAGUGGAGGGGGCAG [A28C G53A] gave a self-cleavage of 0.78. For CCGCCUAACACUGCCAAUGCCGGUCCCCAGCCCGGAUAAAAGUGGAGGGGGCCG [A28C G53C], the self-cleavage was 0.08. In the case of CCGCCUAACACUGCCAAUGCCGGUCCCGCGCCCGGAUAAAAGUGGAGGGGGCGG [A28G A29C], the self-cleavage is reported as 0.02. Variant CCGCCUAACACUGCCAAUGCCGGUCCCGUGCCCGGAUAAAAGUGGAGGGGGCGG [A28G A29U] has a self-cleavage of 0.06. For CCGCCUAACACUGCCAAUGCCGGUCCCGGGCCCGGAUAAAAGUGGAGGGGGCGG [A28G A29G], the self-cleavage was 0.08. Variant CCGCCUUACACUGCCAAUGCCGGUCCCGAGCCCGGAUAAAAGUGGAGGGGGCGG [A28G A7U] has a self-cleavage of 0.07. In the case of CCGCCUCACACUGCCAAUGCCGGUCCCGAGCCCGGAUAAAAGUGGAGGGGGCGG [A28G A7C], the self-cleavage is reported as 0.04. In the case of CCGCCUGACACUGCCAAUGCCGGUCCCGAGCCCGGAUAAAAGUGGAGGGGGCGG [A28G A7G], the self-cleavage is reported as 0.38. CCGCCUAACACUGCCAAUGCCGGUCCCCAGCCCGCAUAAAAGUGGAGGGGGCGG [A28C G35C] gave a self-cleavage of 0.4. CCGCCUAACACUGCCAAUGCCGGUCCCCAGCCCGAAUAAAAGUGGAGGGGGCGG [A28C G35A] gave a self-cleavage of 0.81. CCGCCUAACACUGCCAAUGCCGGUCCCCAGCCCGUAUAAAAGUGGAGGGGGCGG [A28C G35U] showed a self-cleavage of 0.85. For CCGCCUAACACUGCCAAUGCCGGUCCCCACCCCGGAUAAAAGUGGAGGGGGCGG [A28C G30C], the self-cleavage was 0.05. Variant CCGCCUAACACUGCCAAUGCCGGUCCCCAUCCCGGAUAAAAGUGGAGGGGGCGG [A28C G30U] has a self-cleavage of 0.04.
